# Experimental data from ChEMBL document CHEMBL5252516, “Linker Modification Strategies To Control the Prostate-Specific Membrane Antigen (PSMA)-Targeting and Pharmacokinetic Properties of DOTA-Conjugated PSMA Inhibitors” (J Med Chem, 2016).
# pKi: −log10 of the molar value.
# Tests used:
# [1] = biological target: T1, Glutamate carboxypeptidase 2 (Homo sapiens, UniProt Q04609); assay: Binding affinity to PSMA in human LNCaP cells after 45 mins in presence of 68Ga-labeled PSMA-10 by gamma counting assay; assay type: cell-based
# Target sequence in this assay (Q04609 whole entry): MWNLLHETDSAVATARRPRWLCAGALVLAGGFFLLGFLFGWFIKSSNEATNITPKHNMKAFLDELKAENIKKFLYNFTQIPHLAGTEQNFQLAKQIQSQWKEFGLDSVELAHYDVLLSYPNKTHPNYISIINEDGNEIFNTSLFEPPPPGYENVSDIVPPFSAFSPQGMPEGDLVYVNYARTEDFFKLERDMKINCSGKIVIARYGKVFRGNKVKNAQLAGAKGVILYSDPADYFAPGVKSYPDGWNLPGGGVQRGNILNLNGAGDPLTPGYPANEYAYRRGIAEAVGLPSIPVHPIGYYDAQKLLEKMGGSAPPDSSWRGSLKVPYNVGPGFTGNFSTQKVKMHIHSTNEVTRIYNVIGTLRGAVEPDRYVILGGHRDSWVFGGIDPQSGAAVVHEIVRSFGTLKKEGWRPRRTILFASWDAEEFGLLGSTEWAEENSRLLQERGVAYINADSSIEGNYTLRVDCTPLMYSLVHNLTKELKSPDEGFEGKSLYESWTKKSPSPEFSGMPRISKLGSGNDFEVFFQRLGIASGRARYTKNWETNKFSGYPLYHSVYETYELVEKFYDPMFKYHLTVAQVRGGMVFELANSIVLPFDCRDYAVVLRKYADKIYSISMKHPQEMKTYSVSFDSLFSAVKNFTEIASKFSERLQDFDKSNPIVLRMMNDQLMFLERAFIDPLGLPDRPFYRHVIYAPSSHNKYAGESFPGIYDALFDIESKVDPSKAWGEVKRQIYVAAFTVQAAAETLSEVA
# [2] = Retention time of the compound by HPLC; assay type: physicochemical
# [3] = Distribution coefficient, logD of the compound at pH 7.4 in n-octanol/0.1 M HEPES by shake flask method; assay type: physicochemical
# Outline: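 Radiolabelled compound shaken to equilibrium in n-octanol / 0.1 M HEPES pH 7.4. Aliquots of both phases gamma-counted and logD calculated from the phase ratio. Mean ± SD.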
# [4] = biological target: T1, Glutamate carboxypeptidase 2; assay: Inhibition of PSMA in human LNCaP cells assessed as cell surface binding per 10^6 cells using 177Lu-labeled compound after 45 mins by gamma counting analysis; assay type: cell-based
# Outline: (§1)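 LNCaP cells (10^5/well) seeded on poly-L-lysine 24 h before. Incubated 45 min at 37 °C with 32 nM 177Lu-labelled compound (25 GBq/µmol) in Opti-MEM, with or without 500 µM 2-PMPA as blocker. Four ice-cold PBS washes, surface fraction stripped with 50 mM glycine pH 2.8, internalized fraction released by 0.3 M NaOH lysis. Both fractions gamma-counted, specific values given as %IA/10^6 cells. Triplicate.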
# Target sequence in this assay (Q04609 whole entry, looked up): as the sequence (Q04609 whole entry) above
# [5] = biological target: T1, Glutamate carboxypeptidase 2; assay: Inhibition of PSMA in human LNCaP cells assessed as specific internalization per 10^6 cells using 177Lu-labeled compound after 45 mins by gamma counting analysis; assay type: cell-based; outline: as §1
# Target sequence in this assay (Q04609 whole entry, looked up): as the sequence (Q04609 whole entry) above
# [6] = Ratio of drug uptake in tumor to muscle in iv dosed BALB/c athymic nude mouse xenografted with human LNCaP cells treated with 68Ga-labeled compound measured after 1 hr by microPET imaging analysis; assay type: ADME, organism-based; details: in vivo
# Outline: (§2)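 Male BALB/c nu/nu mice, 6–8 weeks old, with subcutaneous LNCaP xenografts (6 × 10^6 cells in 50% Matrigel, right trunk) of about 1 cm. Tail-vein injection of 68Ga-labelled compound (~30 MBq, 0.5 nmol) under sevoflurane. Dynamic µPET: 60 min emission scan, then 100–120 min scan. SUVmean for tumor, muscle and kidney at 1 h; tumor/muscle ratio. One animal per compound.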
# [7] = Drug uptake in iv dosed BALB/c athymic nude mouse tumor xenografted with human LNCaP cells treated with 68Ga-labeled compound measured after 1 hr by microPET imaging analysis; assay type: ADME, organism-based; details: in vivo; outline: as §2
# [8] = Drug uptake in iv dosed BALB/c athymic nude mouse muscle xenografted with human LNCaP cells treated with 68Ga-labeled compound measured after 1 hr by microPET imaging analysis; assay type: ADME, organism-based; details: in vivo; outline: as §2
# [9] = Drug uptake in iv dosed BALB/c athymic nude mouse kidney xenografted with human LNCaP cells treated with 68Ga-labeled compound measured after 1 hr by microPET imaging analysis; assay type: ADME, organism-based; details: in vivo; outline: as §2
# [10] = Binding affinity to human serum protein after 1 hr by gel filtration method; assay type: ADME
# [11] = Drug uptake in iv dosed BALB/c athymic nude mouse tumor xenografted with human LNCaP cells treated with 68Ga-labeled compound measured upto 120 mins by microPET imaging analysis; assay type: ADME, organism-based; details: in vivo, 2 h; outline: as §2
SMILES,pKi [1],Retention_time [2],logD [3],specific cell surface binding (% of applied activity per 10^6 cells) [4],specific internalization (% of added activity per 10^6 cells) [5],Ratio [6],SUV [7],SUV [8],SUV [9],PB [10],Drug uptake [11]
O=C(O)CCc1ccc(O)c(CN(CCN(CC(=O)O)Cc2cc(CCC(=O)NCCCCCC(=O)NCCCC[C@H](NC(=O)N[C@@H](CCC(=O)O)C(=O)O)C(=O)O)ccc2O)CC(=O)O)c1 [GOZETOTIDE],7.92,1.69 min,-1.71,10.6%,9.47%,4.9,–,–,–,–,–
O=C(O)CC[C@H](NC(=O)N[C@@H](CCCCNC(=O)c1ccc(CNC(=O)[C@H](Cc2ccc3ccccc3c2)NC(=O)[C@H]2CC[C@H](CNC(=O)CN3CCN(CC(=O)O)CCN(CC(=O)O)CCN(CC(=O)O)CC3)CC2)cc1)C(=O)O)C(=O)O,–,2.7 min,–,–,–,Not Determined(Unstable),Not Determined(Unstable),Not Determined(Unstable),Not Determined(Unstable),–,–
O=C(O)CC[C@H](NC(=O)N[C@@H](CCCCNC(=O)[C@H](Cc1ccc2ccccc2c1)NC(=O)[C@H]1CC[C@H](CNC(=O)CN2CCN(CC(=O)O)CCN(CC(=O)O)CCN(CC(=O)O)CC2)CC1)C(=O)O)C(=O)O [VIPIVOTIDE TETRAXETAN],–,2.63 min,-2,11.4%,16.2%,–,0.59,0.07,2.87,Not Active,Active
O=C(O)CC[C@H](NC(=O)N[C@@H](CCCCNC(=O)[C@H](Cc1ccc2ccccc2c1)NC(=O)CN1CCN(CC(=O)O)CCN(CC(=O)O)CCN(CC(=O)O)CC1)C(=O)O)C(=O)O,7.54,2.71 min,-2.03,1.68%,1.77%,1.6,0.31,0.2,4.79,–,–
O=C(O)CC[C@H](NC(=O)N[C@@H](CCCCNC(=O)c1ccc(CNC(=O)c2ccc(CNC(=O)c3ccc(CNC(=O)c4ccc(CNC(=O)CN5CCN(CC(=O)O)CCN(CC(=O)O)CCN(CC(=O)O)CC5)cc4)cc3)cc2)cc1)C(=O)O)C(=O)O,8.21,2.44 min,-2.12,25.2%,6.86%,2.1,0.52,0.25,2.21,–,Active
O=C(O)CC[C@H](NC(=O)N[C@@H](CCCCNC(=O)[C@H](Cc1ccc2ccccc2c1)NC(=O)CCCCCNC(=O)CN1CCN(CC(=O)O)CCN(CC(=O)O)CCN(CC(=O)O)CC1)C(=O)O)C(=O)O,8.20,2.58 min,-1.88,9.07%,2.99%,2,0.14,0.07,2.26,–,–
O=C(O)CC[C@H](NC(=O)N[C@@H](CCCCNC(=O)[C@H]1CC[C@H](CNC(=O)CN2CCN(CC(=O)O)CCN(CC(=O)O)CCN(CC(=O)O)CC2)CC1)C(=O)O)C(=O)O,8.03,1.81 min,-0.91,4.14%,1.24%,1.5,0.23,0.15,6.86,–,Not Active
O=C(O)CC[C@H](NC(=O)N[C@@H](CCCCNC(=O)[C@H]1CC[C@H](CNC(=O)[C@H](Cc2ccc3ccccc3c2)NC(=O)CN2CCN(CC(=O)O)CCN(CC(=O)O)CCN(CC(=O)O)CC2)CC1)C(=O)O)C(=O)O,7.75,2.48 min,-1.44,1.09%,0.13%,3.5,0.39,0.11,3.62,–,Not Active
O=C(O)CC[C@H](NC(=O)N[C@@H](CCCCNC(=O)[C@H]1CC[C@H](CNC(=O)[C@H]2CC[C@H](CNC(=O)[C@H]3CC[C@H](CNC(=O)CN4CCN(CC(=O)O)CCN(CC(=O)O)CCN(CC(=O)O)CC4)CC3)CC2)CC1)C(=O)O)C(=O)O,7.71,2.28 min,-1.98,0.23%,0.03%,0.9,0.18,0.21,2.91,–,Not Active
O=C(O)CC[C@H](NC(=O)N[C@@H](CCCCNC(=O)[C@@H](Cc1ccc2ccccc2c1)NC(=O)[C@H]1CC[C@H](CNC(=O)CN2CCN(CC(=O)O)CCN(CC(=O)O)CCN(CC(=O)O)CC2)CC1)C(=O)O)C(=O)O,8.05,2.56 min,-2.02,12.2%,7.18%,–,0.69,0.27,3.98,–,Active
O=C(O)CC[C@H](NC(=O)N[C@@H](CCCCNC(=O)c1ccc(CNC(=O)CN2CCN(CC(=O)O)CCN(CC(=O)O)CCN(CC(=O)O)CC2)cc1)C(=O)O)C(=O)O,8.71,1.56 min,-1.99,8.54%,5.11%,2.2,0.28,0.13,2.68,–,Active
O=C(O)CC[C@H](NC(=O)N[C@@H](CCCCNC(=O)[C@H](Cc1cccc2ccccc12)NC(=O)[C@H]1CC[C@H](CNC(=O)CN2CCN(CC(=O)O)CCN(CC(=O)O)CCN(CC(=O)O)CC2)CC1)C(=O)O)C(=O)O,7.89,2.59 min,-1.95,6.58%,0.9%,3.6,0.29,0.08,2.15,–,Not Active
O=C(O)CC[C@H](NC(=O)N[C@@H](CCCCNC(=O)[C@H](Cc1ccc(-c2ccccc2)cc1)NC(=O)CN1CCN(CC(=O)O)CCN(CC(=O)O)CCN(CC(=O)O)CC1)C(=O)O)C(=O)O,9.30,2.59 min,-1.98,4.93%,2.22%,2.7,0.63,0.23,6.57,–,Active
O=C(O)CC[C@H](NC(=O)N[C@@H](CCCCNC(=O)c1ccc(CNC(=O)c2ccc(CNC(=O)CN3CCN(CC(=O)O)CCN(CC(=O)O)CCN(CC(=O)O)CC3)cc2)cc1)C(=O)O)C(=O)O,8.12,1.78 min,-1.94,14.3%,3.66%,5.6,0.56,0.1,3.16,–,Active
